{"source": "paper PMC7740640", "about": "(Xenobiotica; the fate of foreign compounds in biological …, 2020)", "format_in_all_cases": "in vitro ADME", "key": {"CYP2D6": {"target": "CYP2D6 (Homo sapiens, UniProt P10635)", "sequence (P10635 whole entry)": "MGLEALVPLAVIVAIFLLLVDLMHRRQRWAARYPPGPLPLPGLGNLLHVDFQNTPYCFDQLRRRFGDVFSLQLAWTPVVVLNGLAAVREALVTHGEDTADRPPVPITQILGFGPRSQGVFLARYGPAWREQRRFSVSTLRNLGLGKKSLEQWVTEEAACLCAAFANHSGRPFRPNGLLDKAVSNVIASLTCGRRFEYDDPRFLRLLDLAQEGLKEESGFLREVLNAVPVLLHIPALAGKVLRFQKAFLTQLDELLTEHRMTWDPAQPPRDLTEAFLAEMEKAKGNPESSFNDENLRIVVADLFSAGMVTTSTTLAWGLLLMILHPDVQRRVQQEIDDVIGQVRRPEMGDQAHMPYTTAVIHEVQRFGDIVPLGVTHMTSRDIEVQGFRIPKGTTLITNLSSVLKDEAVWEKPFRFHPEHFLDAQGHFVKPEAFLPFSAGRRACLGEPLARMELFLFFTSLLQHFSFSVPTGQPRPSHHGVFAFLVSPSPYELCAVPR", "assay": "C152 metabolism by Supersomes containing CYP2D6", "conditions": "recombinant CYP2D6 Supersomes"}, "CYP2C9 [1]": {"target": "T1, CYP2C9 (Homo sapiens, UniProt P11712)", "T1 sequence (P11712 whole entry)": "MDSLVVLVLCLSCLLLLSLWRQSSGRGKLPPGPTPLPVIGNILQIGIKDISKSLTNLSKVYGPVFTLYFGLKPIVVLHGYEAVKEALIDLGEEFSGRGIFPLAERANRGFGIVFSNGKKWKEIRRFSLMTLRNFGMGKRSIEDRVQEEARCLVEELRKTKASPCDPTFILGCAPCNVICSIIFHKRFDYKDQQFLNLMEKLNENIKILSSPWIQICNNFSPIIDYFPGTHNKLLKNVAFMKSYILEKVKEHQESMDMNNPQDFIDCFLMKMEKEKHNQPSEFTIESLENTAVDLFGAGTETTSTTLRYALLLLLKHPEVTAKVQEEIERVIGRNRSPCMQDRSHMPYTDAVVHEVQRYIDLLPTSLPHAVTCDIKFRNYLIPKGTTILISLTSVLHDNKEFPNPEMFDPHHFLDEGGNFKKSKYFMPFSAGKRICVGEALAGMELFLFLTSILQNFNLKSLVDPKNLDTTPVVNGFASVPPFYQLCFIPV", "assay": "C152 metabolism", "conditions": "for Specific rate: CYP2C9", "outline": "(§1)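 Human P450s in Supersomes that co-express human CPR and cytochrome b5. Reaction in 0.1 M Na-HEPES pH 7.4 with 60 mM KCl, stirred at 30 °C. C152 0.1–30 μM added from acetone stock; 200 μM NADPH starts it. Fluorescence rise read at 500 nm (isosbestic, mono-demethylation step). Rate is the linear slope over 3–5 min, scaled by the C151–C152 fluorescence difference. Michaelis–Menten or Hill fit, Vmax per P450, 2–6 runs; rate at 30 μM computed from fit.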"}, "CYP1A2 [2]": {"target": "T2, CYP1A2 (Homo sapiens, UniProt P05177)", "T2 sequence (P05177 2-516 limits assumed)": "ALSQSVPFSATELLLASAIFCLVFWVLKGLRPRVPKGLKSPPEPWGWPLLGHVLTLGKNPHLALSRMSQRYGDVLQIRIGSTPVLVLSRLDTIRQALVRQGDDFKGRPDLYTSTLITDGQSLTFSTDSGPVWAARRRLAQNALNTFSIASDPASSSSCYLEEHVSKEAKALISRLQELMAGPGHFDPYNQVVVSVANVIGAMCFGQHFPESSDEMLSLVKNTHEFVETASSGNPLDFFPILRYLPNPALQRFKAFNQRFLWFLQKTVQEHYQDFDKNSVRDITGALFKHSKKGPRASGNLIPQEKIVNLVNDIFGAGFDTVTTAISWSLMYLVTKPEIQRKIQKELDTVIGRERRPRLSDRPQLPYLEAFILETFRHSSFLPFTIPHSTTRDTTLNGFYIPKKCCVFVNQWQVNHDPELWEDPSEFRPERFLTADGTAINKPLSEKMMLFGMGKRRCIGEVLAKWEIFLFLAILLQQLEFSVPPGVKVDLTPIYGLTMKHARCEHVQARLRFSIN", "assay": "C152 metabolism"}, "CYP3A4 [3]": {"target": "T3, CYP3A4 (Homo sapiens, UniProt P08684)", "T3 sequence (P08684 2-503 limits assumed)": "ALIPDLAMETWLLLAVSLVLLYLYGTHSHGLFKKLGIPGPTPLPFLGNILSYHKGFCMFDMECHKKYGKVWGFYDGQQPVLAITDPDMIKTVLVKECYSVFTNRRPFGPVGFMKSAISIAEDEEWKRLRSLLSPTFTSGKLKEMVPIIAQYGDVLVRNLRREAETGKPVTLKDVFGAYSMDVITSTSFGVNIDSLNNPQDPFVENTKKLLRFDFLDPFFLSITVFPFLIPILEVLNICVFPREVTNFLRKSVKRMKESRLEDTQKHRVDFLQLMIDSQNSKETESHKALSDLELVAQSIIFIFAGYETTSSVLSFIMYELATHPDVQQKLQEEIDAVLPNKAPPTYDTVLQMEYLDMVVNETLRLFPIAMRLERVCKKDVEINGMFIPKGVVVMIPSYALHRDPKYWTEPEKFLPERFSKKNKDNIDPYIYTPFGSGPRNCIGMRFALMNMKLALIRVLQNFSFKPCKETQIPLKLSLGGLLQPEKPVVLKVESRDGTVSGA", "assay": "C152 metabolism", "conditions": "for Specific rate: CYP3A4", "outline": "as §1"}, "[4]": {"tested_on": "human liver microsomes (HLM)", "assay": "Formation of C151 from C152", "outline": "(§2)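 Probes hold 5–20 pmol P450 in 0.1 M Na-HEPES pH 7.4 with 60 mM KCl. C152 added from 0.5 or 4 mM acetone stock; reaction started with 500 μM NADPH (final), run 5 min at 30 °C with shaking. Quenched with isopropanol containing phenacetin internal standard, then centrifuged. C151 quantified by reverse-phase LC with ESI-positive MRM MS/MS (m/z 230.16→157.2). Michaelis–Menten or Hill fit; normalized per P450 (Supersomes) or CPR (HLM).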"}, "CYP2C8 [5]": {"target": "T4, CYP2C8 (Homo sapiens, UniProt P10632)", "T4 sequence (P10632 1-490)": "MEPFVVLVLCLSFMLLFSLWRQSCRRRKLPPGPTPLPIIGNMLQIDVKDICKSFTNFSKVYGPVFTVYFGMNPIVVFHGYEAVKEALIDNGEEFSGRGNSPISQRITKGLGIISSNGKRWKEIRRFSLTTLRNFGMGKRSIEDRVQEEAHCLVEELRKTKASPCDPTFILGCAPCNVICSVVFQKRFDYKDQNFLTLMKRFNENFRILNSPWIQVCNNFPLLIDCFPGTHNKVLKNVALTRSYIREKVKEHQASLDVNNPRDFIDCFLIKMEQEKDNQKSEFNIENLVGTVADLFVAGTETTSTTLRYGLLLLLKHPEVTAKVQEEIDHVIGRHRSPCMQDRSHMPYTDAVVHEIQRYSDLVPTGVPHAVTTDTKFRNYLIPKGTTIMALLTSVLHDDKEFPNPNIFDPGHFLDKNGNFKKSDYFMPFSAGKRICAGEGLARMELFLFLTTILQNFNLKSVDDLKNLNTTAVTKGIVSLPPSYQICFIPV", "assay": "Projected involvement in C152 metabolism in HLM"}, "CYP3A4 [6]": {"target": "T3, CYP3A4", "assay": "Formation of C151 from C152", "conditions": "SS(3A4)", "outline": "as §2"}, "CYP2C8 [7]": {"target": "T4, CYP2C8", "assay": "C152 metabolism"}, "CYP2C9 [8]": {"target": "T1, CYP2C9", "assay": "Projected involvement in C152 metabolism in HLM", "outline": "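Calculated values, no new incubations. Each of seven C152-metabolizing P450s has a fractional content in the pooled HLM P450 pool (LC-MS/MS MRM). That fraction is multiplied by its Supersome Vmax (saturation) or by its rate at 30 μM C152 from Hill or Michaelis–Menten parameters. Expected participation (% TNR) is each normalized rate divided by the sum of all seven.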"}, "CYP1A2 [9]": {"target": "T2, CYP1A2", "assay": "Formation of C151 from C152", "conditions": "SS(1A2)", "outline": "as §2"}, "CYP2C19": {"target": "CYP2C19 (Homo sapiens, UniProt P33261)", "sequence (P33261 whole entry)": "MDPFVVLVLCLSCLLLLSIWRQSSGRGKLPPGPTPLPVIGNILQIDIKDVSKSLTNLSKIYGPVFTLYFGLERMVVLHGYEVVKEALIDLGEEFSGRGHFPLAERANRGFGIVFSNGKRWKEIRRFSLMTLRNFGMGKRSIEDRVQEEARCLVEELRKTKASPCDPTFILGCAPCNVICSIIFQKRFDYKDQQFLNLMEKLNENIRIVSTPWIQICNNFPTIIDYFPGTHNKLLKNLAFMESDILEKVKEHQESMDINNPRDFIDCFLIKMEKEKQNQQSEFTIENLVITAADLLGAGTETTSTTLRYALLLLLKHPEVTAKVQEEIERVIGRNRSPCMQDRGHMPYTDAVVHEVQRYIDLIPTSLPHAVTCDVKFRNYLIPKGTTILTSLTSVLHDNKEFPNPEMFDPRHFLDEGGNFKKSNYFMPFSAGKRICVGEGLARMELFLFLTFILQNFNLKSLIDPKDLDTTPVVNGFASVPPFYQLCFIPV", "assay": "Formation of C151 from C152", "conditions": "SS(2C19)", "outline": "as §2"}, "[10]": {"conditions": "at 30 μM C152, calculated from fit parameters"}, "[11]": {"conditions": "at saturation (Vmax in Supersomes)"}, "[12]": {"conditions": "read-out: KM or S50 (Formation of C151, LC-MS), Michaelis-Menten fit"}, "[13]": {"conditions": "at saturation of all P450 species"}, "[14]": {"conditions": "C151 formed over total C152 metabolized"}, "[15]": {"conditions": "mol C151 formed per mol P450 per min"}}, "note": "Several values for one entry are separate records, joined by “and”; a condition that tells them apart may be missing. Equal entries are not always repeated."}
{"molecule": "CN(C)c1ccc2c(C(F)(F)F)cc(=O)oc2c1", "note": "[C152, 7-Dimethylamino-4-trifluromethylcoumarin]", "values": [{"measurement": "activity with C152", "setting": "CYP2D6", "value": "no detectable activity"}, {"measurement": "Specific rate", "setting": "CYP2C9 [1]; [10]", "value": 2.0, "unit": "min⁻¹"}, {"measurement": "Specific rate", "setting": "CYP2C9 [1]; [11]", "value": 3.9, "unit": "min⁻¹"}, {"measurement": "Vmax (C152 metabolism, fluorimetric assay)", "setting": "CYP2C9 [1]; SS(2C9), mol C152 per mol P450 per min", "value": "3.9 ± 1.2", "unit": "min⁻¹"}, {"measurement": "Km", "setting": "CYP2C9 [1]; read-out: KM or S50 (C152 metabolism, fluorimetric assay), SS(2C9), Michaelis-Menten fit, 30 °C, pH 7.4", "value": "29 ± 8", "unit": "µM"}, {"measurement": "Specific rate", "setting": "CYP1A2 [2]; CYP1A2, at 30 μM C152, calculated from fit parameters", "value": 4.5, "unit": "min⁻¹"}, {"measurement": "Specific rate", "setting": "CYP1A2 [2]; CYP1A2, at saturation (Vmax in Supersomes)", "value": 5.0, "unit": "min⁻¹"}, {"measurement": "C151 formed (both methods: LC-MS/MS and scanning fluorimetry)", "setting": "CYP1A2 [2]; CYP1A2, fraction in total rate of C152 metabolism", "value": "20–25%"}, {"measurement": "Vmax (C152 metabolism, fluorimetric assay)", "setting": "CYP1A2 [2]; SS(1A2), mol C152 per mol P450 per min", "value": "5.0 ± 1.1", "unit": "min⁻¹"}, {"measurement": "Fraction of C151 formed, Fluorimetry", "setting": "CYP1A2 [2]; SS(1A2), scanning fluorimetry with PCA", "value": "26±7", "unit": "%"}, {"measurement": "Km", "setting": "CYP1A2 [2]; read-out: KM or S50 (C152 metabolism, fluorimetric assay), SS(1A2), Michaelis-Menten fit, 30 °C, pH 7.4", "value": "2.9 ± 1.7", "unit": "µM"}, {"measurement": "Specific rate", "setting": "CYP3A4 [3]; [10]", "value": 16.5, "unit": "min⁻¹"}, {"measurement": "Specific rate", "setting": "CYP3A4 [3]; [11]", "value": 17.3, "unit": "min⁻¹"}, {"measurement": "N, Hill coefficient (C152 metabolism, fluorimetric assay)", "setting": "CYP3A4 [3]; SS(3A4)", "value": "1.6±0.2"}, {"measurement": "Vmax (C152 metabolism, fluorimetric assay)", "setting": "CYP3A4 [3]; SS(3A4), mol C152 per mol P450 per min", "value": "17 ± 3", "unit": "min⁻¹"}, {"measurement": "Fraction of C151 formed, Fluorimetry", "setting": "CYP3A4 [3]; SS(3A4), scanning fluorimetry with PCA", "value": "2.5±0.3", "unit": "%"}, {"measurement": "Km", "setting": "CYP3A4 [3]; read-out: KM or S50 (C152 metabolism, fluorimetric assay), SS(3A4), Hill fit (S50), 30 °C, pH 7.4", "value": "4.5 ± 1.2", "unit": "µM"}, {"measurement": "Vmax (Formation of C151, LC-MS)", "setting": "[4]; mol C151 formed, normalized per CPR", "value": "1.3 ± 0.2", "unit": "min⁻¹"}, {"measurement": "Km", "setting": "[4]; [12]", "value": "3 ± 0.5", "unit": "µM"}, {"measurement": "Normalized rate", "setting": "CYP2C8 [5]; at 30 μM C152", "value": 0.020, "unit": "min⁻¹"}, {"measurement": "Expected participation", "setting": "CYP2C8 [5]; at 30 μM C152, % TNR", "value": 0.16, "unit": "%"}, {"measurement": "Normalized rate", "setting": "CYP2C8 [5]; [13]", "value": 0.022, "unit": "min⁻¹"}, {"measurement": "Expected participation", "setting": "CYP2C8 [5]; at saturation of all P450 species, % TNR", "value": 0.17, "unit": "%"}, {"measurement": "N, Hill coefficient (Formation of C151, LC-MS)", "setting": "CYP3A4 [6]", "value": "1.4±0.4"}, {"measurement": "Fraction of C151 formed, LC-MS", "setting": "CYP3A4 [6]; [14]", "value": "5.4±2.4", "unit": "%"}, {"measurement": "Vmax (Formation of C151, LC-MS)", "setting": "CYP3A4 [6]; [15]", "value": "0.94 ± 0.41", "unit": "min⁻¹"}, {"measurement": "Km", "setting": "CYP3A4 [6]; read-out: KM or S50 (Formation of C151, LC-MS), Hill fit (S50)", "value": "6.4 ± 1.1", "unit": "µM"}, {"measurement": "Specific rate", "setting": "CYP2C8 [7]; CYP2C8, at 30 μM C152, calculated from fit parameters", "value": 1.9, "unit": "min⁻¹"}, {"measurement": "N, Hill coefficient (C152 metabolism, fluorimetric assay)", "setting": "CYP2C8 [7]; SS(2C8)", "value": "2.6±0.3"}, {"measurement": "Vmax (C152 metabolism, fluorimetric assay)", "setting": "CYP2C8 [7]; SS(2C8), mol C152 per mol P450 per min", "value": "2.6 ± 0.8", "unit": "min⁻¹"}, {"measurement": "Km", "setting": "CYP2C8 [7]; read-out: KM or S50 (C152 metabolism, fluorimetric assay), SS(2C8), Hill fit (S50), 30 °C, pH 7.4", "value": "12 ± 6", "unit": "µM"}, {"measurement": "Normalized rate", "setting": "CYP2C9 [8]; at 30 μM C152", "value": 0.496, "unit": "min⁻¹"}, {"measurement": "Expected participation", "setting": "CYP2C9 [8]; at 30 μM C152, % TNR", "value": "4% and 4.08%"}, {"measurement": "Normalized rate", "setting": "CYP2C9 [8]; [13]", "value": 0.981, "unit": "min⁻¹"}, {"measurement": "Fraction of C151 formed, LC-MS", "setting": "CYP1A2 [9]; [14]", "value": "20% and 20±2%"}, {"measurement": "Vmax (Formation of C151, LC-MS)", "setting": "CYP1A2 [9]; [15]", "value": "0.98 ± 0.12", "unit": "min⁻¹"}, {"measurement": "Km", "setting": "CYP1A2 [9]; [12]", "value": "1.7 ± 0.6", "unit": "µM"}, {"measurement": "Fraction of C151 formed, LC-MS", "setting": "CYP2C19; [14]", "value": "5.6±0.4", "unit": "%"}, {"measurement": "Vmax (Formation of C151, LC-MS)", "setting": "CYP2C19; [15]", "value": "0.43 ± 0.03", "unit": "min⁻¹"}, {"measurement": "Km", "setting": "CYP2C19; [12]", "value": "6.7 ± 1.5", "unit": "µM"}]}
